Measured values published in ChEMBL document CHEMBL3763032, “Novel Small Molecule Inhibitors of Choline Kinase Identified by Fragment-Based Drug Discovery” (J Med Chem, 2016).
Active and inactive are the calls of the source. The calls are words filed in the database; no cut-off is given here.

Tests used:
[1] = target: T1, Choline kinase alpha (Homo sapiens, UniProt P35790); assay: Reversible binding affinity to human N-terminal truncated ChoKalpha1 (75 to 457 residues) ChoKalpha1 by STD NMR analysis
Outline: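 Saturation-transfer difference NMR primary screen. On-resonance irradiation was at 0.8 ppm and off-resonance at 30 ppm, with excitation-sculpting water suppression; 320 scans were averaged.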
Target sequence in this assay (P35790 whole entry, looked up, the tested form may be a part): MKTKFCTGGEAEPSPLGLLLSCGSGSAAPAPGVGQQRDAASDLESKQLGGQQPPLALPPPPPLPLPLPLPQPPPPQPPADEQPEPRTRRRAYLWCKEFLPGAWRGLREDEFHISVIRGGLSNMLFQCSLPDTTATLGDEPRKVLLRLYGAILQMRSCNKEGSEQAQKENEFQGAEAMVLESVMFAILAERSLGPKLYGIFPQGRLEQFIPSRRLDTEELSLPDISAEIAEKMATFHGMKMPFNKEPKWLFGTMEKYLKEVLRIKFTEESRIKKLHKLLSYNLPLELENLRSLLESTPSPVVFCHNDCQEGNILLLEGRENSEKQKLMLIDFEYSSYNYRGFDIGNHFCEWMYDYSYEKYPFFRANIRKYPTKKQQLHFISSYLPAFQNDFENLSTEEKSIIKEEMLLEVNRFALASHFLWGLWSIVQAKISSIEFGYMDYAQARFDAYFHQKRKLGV

[2] = target: T1, Choline kinase alpha
Target sequence in this assay (P35790 whole entry, the tested form may be a part): as the sequence (P35790 whole entry, looked up, the tested form may be a part) above

[3] = target: T1, Choline kinase alpha; remark: listed apart in the source
Target sequence in this assay (P35790 whole entry, the tested form may be a part): as the sequence (P35790 whole entry, looked up, the tested form may be a part) above

[4] = target: T1, Choline kinase alpha; remark: listed apart in the source
Target sequence in this assay (P35790 whole entry, looked up, the tested form may be a part): as above

[5] = target: T1, Choline kinase alpha; assay: Inhibition of ChoKalpha in human MDA-MB-415 cells assessed as reduction in phosphocholine level after 24 hrs by NMR analysis; assay type: cell-based
Target sequence in this assay (P35790 whole entry, the tested form may be a part): as the sequence (P35790 whole entry, looked up, the tested form may be a part) above

[6] = Effect on phosphocholine level in human MCF12A cells after 24 hrs by NMR analysis; assay type: ADME, cell-based; details: mcf-12a
Outline: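 Cells grown with increasing compound concentrations or vehicle (DMSO) for 24 h, then counted and checked for viability by Trypan blue exclusion. 5 ×10^6 viable cells washed twice in ice-cold d-PBS and extracted by vortexing 30 s in 6 mL ice-cold 100% methanol. Intracellular choline and phosphocholine quantified by NMR.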

[7] = Cytotoxicity against human MCF12A cells after 72 hrs by CyQuant cell proliferation assay; assay type: cell-based, MCF-12A; details: for GI50 at 72 h: MCF12A cells; for %max: mcf-12a, 72 h
Outline: (§1)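 Cells from ATCC, used within 6 months, grown in the supplier-recommended medium. Treated with compound or vehicle for 72 h, then read by CyQuant proliferation kit. GI50 determined after correcting for cell count at time zero, with growth plotted as percent of vehicle-treated cells. Mean ±SD from ≥2 separate experiments.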

[8] = tested on: MDA-MB-468; assay: Cytotoxicity against human MDA-MB-468 cells expressing ChoKalpha after 72 hrs by CyQuant cell proliferation assay; assay type: functional; details: for GI50: Homo sapiens, MDA-MB-468, 72 h; outline: as §1
[9] = tested on: MDA-MB-415; assay: Cytotoxicity against human MDA-MB-415 cells expressing ChoKalpha after 72 hrs by CyQuant cell proliferation assay; assay type: functional; details: for GI50: Homo sapiens, MDA-MB-415, 72 h; outline: as §1
[10] = Cytotoxicity against human MCF10A cells after 72 hrs by CyQuant cell proliferation assay; assay type: cell-based, MCF-10A; details: for GI50 at 72 h: MCF10A cells; for %max: mcf-10a, 72 h; outline: as §1
[11] = tested on: MDA-MB-415; assay: Induction of apoptosis in human MDA-MB-415 cells expressing ChoKalpha after 24 hrs by caspase-3/7 assay; assay type: functional, cell-based
Outline: (§2)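 Cells exposed to compounds for 24 h, then caspase activity measured with the Apo-ONE homogeneous caspase-3/7 assay. Apoptosis expressed as a percentage of vehicle-treated cells, from one representative experiment.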

[12] = Induction of apoptosis in human MCF12A cells upto 40 uM after 24 hrs by caspase-3/7 assay; assay type: cell-based; details: mcf-12a; outline: as §2
[13] = tested on: MDA-MB-468; assay: Cytotoxicity against human MDA-MB-468 cells after 72 hrs by MTT assay; assay type: functional, cell-based; details: MDA-MB-468, 72 h
[14] = Cytotoxicity against human MCF10A cells after 72 hrs by MTT assay; assay type: cell-based; details: MCF-10A
[15] = target: T1, Choline kinase alpha; assay: Inhibition of ChoKalpha in human MDA-MB-468 cells assessed as reduction in phosphocholine level after 24 hrs by NMR analysis; assay type: cell-based
Target sequence in this assay (P35790 whole entry, the tested form may be a part): as the sequence (P35790 whole entry, looked up, the tested form may be a part) above

[16] = target: T1, Choline kinase alpha; assay: Inhibition of recombinant human ChoKalpha using choline as substrate by ultraviolet spectroscopic assay
Outline: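 Coupled ATP-regeneration assay with recombinant human ChoKα1 (N-terminal His tag, pET28a, >95% pure) at 10–50 nM monomer. A340 read over 10–30 min. Initial rates taken across 2-fold inhibitor dilutions and fitted to a dose–response model for IC50.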
Target sequence in this assay (P35790 whole entry, the tested form may be a part): as the sequence (P35790 whole entry, looked up, the tested form may be a part) above

[17] = target: Carbonic anhydrase 2 (Homo sapiens, UniProt P00918); assay: Binding affinity to carbonic anhydrase2 (unknown origin) by surface plasmon resonance assay
Outline: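 Carbonic anhydrase II, used as the reference surface, amine-coupled at a density similar to the ChoKα1 surface. 25 °C, 2-fold dilution series (fragments top at 300 μM). Single-step kinetics (Biacore) or FastStep (SensiQ). Kd from 1:1 binding model fits.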

| Compound | Kd [2] | IC50 [3] | Ka [4] | other results |
| --- | --- | --- | --- | --- |
| Cc1cc(O)cc(C)c1C#N |  |  |  | Activity [1]: Active |
| CN1CCCN(Cc2ccc3ccccc3c2)CC1 | 4.3 µM | 2.6 µM |  |  |
| CN1CCCN(Cc2ccc(-c3ccc(CN4CCCN(C)CC4)c(F)c3F)cc2)CC1 | 0.021 µM | 0.233 µM | 718000 M⁻¹ s⁻¹ |  |
| CN1CCCN(Cc2ccc3ncccc3c2)CC1 | 4 µM | 3.9 µM |  |  |
| CN1CCCN(Cc2ccc(-c3cc(F)c(CN4CCCN(C)CC4)c(F)c3)cc2)CC1 | 0.259 µM | 0.255 µM | 125000 M⁻¹ s⁻¹ |  |
| CN1CCNCC(Cc2ccc3ncccc3c2)C1 (configuration not stated) | 7 µM | 17.2 µM |  |  |
| CN1CCCN(Cc2ccc(-c3ccc(CN4CCCN(C)CC4)cc3F)cc2)CC1 | 0.211 µM | 0.165 µM | 93000 M⁻¹ s⁻¹ |  |
| CN1CCCN(Cc2ccc(-c3ccccc3)cc2)CC1 | 3.7 µM | 1.48 µM |  |  |
| CN1CCCN(Cc2ccc(-c3ccc(CN4CCCN(C)CC4)cc3C#N)c(F)c2)CC1 | 0.099 µM | 0.085 µM | 112000 M⁻¹ s⁻¹ | IC50 [5]: 0.75 µM; Activity [6]: Non-toxic; GI50 at 72 h [7]: > 40 µM; %max [7]: 51%; %max [8]: 139%; GI50 [8]: 7 µM; %max [9]: 189%; GI50 [9]: 2 µM; GI50 at 72 h [10]: 18 µM; %max [10]: 99%; Activity [11]: Active; Activity [12]: Non-toxic |
| CN(c1ccc(Cl)cc1)c1cc[n+](Cc2ccc(-c3ccc(C[n+]4ccc(N(C)c5ccc(Cl)cc5)c5ccccc54)cc3)cc2)c2ccccc12 [RSM-932A] |  |  |  | IC50 [13]: 2.4 µM; IC50 [14]: 7.1 µM |
| COc1ccc(-c2ccc(CN3CCCN(C)CC3)cc2)cc1 | 3.8 µM | 1.43 µM |  |  |
| CN1CCCN(Cc2ccc(-c3ccc(CN4CCCN(C)CC4)cc3)cc2)CC1 | 0.382 µM | 0.457 µM | 94000 M⁻¹ s⁻¹ | IC50 [15]: 2 µM; GI50 at 72 h [7]: 31 µM; %max [7]: 64%; %max [8]: 163%; GI50 [8]: 9 µM; %max [9]: 158%; GI50 [9]: 4 µM; GI50 at 72 h [10]: 27 µM; %max [10]: 77%; Activity [11]: Active; Activity [12]: Non-toxic |
| O[C@](CCc1ccccc1OC1CCOCC1)(c1ccccc1)C1CN2CCC1CC2 (some centres not stated) |  |  |  | IC50 [16]: 0.02 µM |
| CN1CCCN(Cc2ccc(-c3ccc(C(F)(F)F)cc3)cc2)CC1 | 4 µM | 2.6 µM |  |  |
| CN1CCCN(Cc2ccc(-c3ccc(C(=O)N4CCCN(C)CC4)cc3)cc2)CC1 | 0.195 µM | 0.251 µM |  |  |
| Nc1cc(C(F)(F)F)ncn1 | 630 µM | > 300 µM |  | Kd [17]: 670 µM |
| CN1CCCN(Cc2ccc(-c3ccc(CN4CCCN(C)CC4)c(Cl)c3)cc2)CC1 | 0.088 µM | 0.268 µM | 235000 M⁻¹ s⁻¹ |  |
| CN1CCCN(Cc2ccc(-c3ccc(N4CCN(C)CC4)cc3)cc2)CC1 | 0.769 µM | 1.3 µM |  |  |
| COC(=O)c1ccc(-c2ccc(CN3CCCN(C)CC3)cc2)cc1 | 2.4 µM | 4.95 µM |  |  |
| CN1CCCN(c2ccc(CO)cc2)CC1 | 194 µM | > 2000 µM |  |  |
| CN1CCCN(Cc2ccc(CN)cc2)CC1 | 132 µM | 87 µM |  | Kd [17]: 490 µM |
| O=C(N1CCCCCC1)N1CCNCC1 | 340 µM | > 300 µM |  | Kd [17]: 1400 µM |
| CN1CCCN(Cc2ccc(-c3ccc(CN4CCCN(C)CC4)cc3C#N)cc2)CC1 | 0.01 µM | 0.066 µM | 676000 M⁻¹ s⁻¹ |  |
